{"data": "Assay results from different studies", "method": "competition with immobilised ligand", "RPS6KA5 N-terminal kinase domain": "Ribosomal protein S6 kinase alpha-5, N-terminal kinase domain (RPS6KA5, Homo sapiens, UniProt O75582)", "RPS6KA5 C-terminal kinase domain": "Ribosomal protein S6 kinase alpha-5, C-terminal kinase domain (RPS6KA5, Homo sapiens, UniProt O75582)", "note": "Protocols differ between the studies behind these lines."}
{"Compound": "O=C(Nc1c[nH]nc1C(=O)NC1CCNCC1)c1cc(F)cc(F)c1", "target": "RPS6KA5 N-terminal kinase domain", "read-out": "binding", "tested at": "1 µM", "remaining binding [%]": 96}
{"Compound": "COc1cnc(Nc2cccc(S(N)(=O)=O)c2)nc1N1CCN(c2ccccc2)C(=O)C1", "target": "RPS6KA5 C-terminal kinase domain", "read-out": "binding", "tested at": "1 µM", "remaining binding [%]": 100}
{"Compound": "O=C(O)[C@@H]1[C@@H](Cn2nnc3ccccc3c2=O)CC[C@H]1C(=O)c1ccc(OCCC2CCOCC2)cc1", "target": "RPS6KA5 C-terminal kinase domain", "read-out": "cell-free assay", "tested at": "1 µM", "remaining binding [%]": 100}
{"Compound": "Nc1ncc2c(n1)-c1c([nH]c3ccc(C#CC4CC4)cc13)CCCC2", "target": "RPS6KA5 N-terminal kinase domain", "read-out": "binding", "tested at": "1 µM", "remaining binding [%]": 93}
{"Compound": "CNC(=O)[C@@H]1CC[C@@H](n2c(-c3ccc4cnccc4c3)nc3ccc(C(=O)NCc4cccc(C(N)=O)c4)cc32)C1", "target": "RPS6KA5 N-terminal kinase domain", "read-out": "binding", "tested at": "1 µM", "remaining binding [%]": 100}
{"Compound": "Cc1cnn2ncc(-c3ccnc(N(C)C)n3)c2c1", "target": "RPS6KA5 C-terminal kinase domain", "read-out": "binding", "tested at": "1 µM", "remaining binding [%]": 100}
{"Compound": "O=C(NCCCN1CCOCC1)c1ccc(Nc2nccc(-c3cc4ccccc4s3)n2)cc1", "target": "RPS6KA5 N-terminal kinase domain", "read-out": "binding", "tested at": "1 µM", "remaining binding [%]": 100}
{"Compound": "COc1cnc(Nc2cccc(S(N)(=O)=O)c2)nc1N1CCN(c2ccccc2)CC1", "target": "RPS6KA5 C-terminal kinase domain", "read-out": "binding", "tested at": "1 µM", "remaining binding [%]": 97}
{"Compound": "COc1ncc2cc3ccccc3nc2c1C#N", "target": "RPS6KA5 N-terminal kinase domain", "read-out": "cell-free assay", "tested at": "5 µM", "remaining binding [%]": 91}
{"Compound": "CCC(=O)N[C@H]1CC[C@@H](C(=O)N(C)c2ccc(-c3nc4ccccc4o3)cc2)C1", "target": "RPS6KA5 C-terminal kinase domain", "read-out": "cell-free assay", "tested at": "1 µM", "remaining binding [%]": 68}
{"Compound": "N[C@@H]1CCN(c2nccc(-c3cnn4ncccc34)n2)C1", "target": "RPS6KA5 C-terminal kinase domain", "read-out": "binding", "tested at": "1 µM", "remaining binding [%]": 100}
{"Compound": "CN(C)C(=O)Cn1cc(-c2nc([C@@](C)(c3ccc(-c4cnc(N)nc4)cc3)C3CC3)no2)cn1", "target": "RPS6KA5 C-terminal kinase domain", "read-out": "cell-free assay", "tested at": "1 µM", "remaining binding [%]": 92}
{"Compound": "C=CC(=O)N1CCC(C(=O)NCC(=O)N2CCN(c3nc(-c4cnc(N)nc4C(F)F)nc(N4CCOCC4)n3)CC2)CC1", "target": "RPS6KA5 C-terminal kinase domain", "read-out": "binding", "tested at": "1 µM", "remaining binding [%]": 100}
{"Compound": "c1cnn2ncc(-c3ccnc(N4CCC45COC5)n3)c2c1", "target": "RPS6KA5 N-terminal kinase domain", "read-out": "binding", "tested at": "1 µM", "remaining binding [%]": 100}
{"Compound": "CSc1cccnc1N1CCN(Cc2nc3ccccc3[nH]2)CC1", "target": "RPS6KA5 C-terminal kinase domain", "read-out": "cell-free assay", "tested at": "1 µM", "remaining binding [%]": 100}
{"Compound": "C[C@@H](c1ccc(-n2cnc3c(N)ncnc32)cc1)N1CCc2nn(C)c(Cc3ccccc3)c2C1=O", "target": "RPS6KA5 N-terminal kinase domain", "read-out": "binding", "tested at": "0.1 µM", "remaining binding [%]": 95}
{"Compound": "c1cncc(-c2cccc(Nc3nccc(NC4CCCCC4)n3)c2)c1", "target": "RPS6KA5 C-terminal kinase domain", "read-out": "binding", "tested at": "10 µM", "remaining binding [%]": 100}
{"Compound": "CN(C)c1ncc(F)c(-c2cnn3ncccc23)n1", "target": "RPS6KA5 N-terminal kinase domain", "read-out": "binding", "tested at": "1 µM", "remaining binding [%]": 98}
{"Compound": "c1ccc(N2CCN(Cc3nc4ccccc4[nH]3)CC2)nc1", "target": "RPS6KA5 C-terminal kinase domain", "read-out": "binding", "tested at": "1 µM", "remaining binding [%]": 100}
{"Compound": "Cc1cnc(Nc2ccc(C(=O)N3CCC(N4CCCC4)CC3)cc2)nc1-c1cc2ccccc2s1", "target": "RPS6KA5 C-terminal kinase domain", "read-out": "binding", "tested at": "1 µM", "remaining binding [%]": 96}
{"Compound": "CN(C)c1nccc(-c2cnn3ncccc23)n1", "target": "RPS6KA5 C-terminal kinase domain", "read-out": "binding", "tested at": "1 µM", "remaining binding [%]": 98}
{"Compound": "O=C(Nc1cccnn1)N1CC(C/C=C/c2cncc(Oc3ccc(C(F)(F)F)cn3)n2)C1", "target": "RPS6KA5 N-terminal kinase domain", "read-out": "cell-free assay", "tested at": "1 µM", "remaining binding [%]": 100}
{"Compound": "CCN1CCN(Cc2ccc(C(=O)Nc3ccc(C)c(Oc4ccc5c(c4)CC(=O)N5)c3)cc2C(F)(F)F)CC1", "target": "RPS6KA5 C-terminal kinase domain", "read-out": "binding", "tested at": "1 µM", "remaining binding [%]": 100}
{"Compound": "COc1ccc2c(c1)O[C@@H](c1ccc(OC)c(OC)c1)C[C@H]2NC(=O)C1(c2ccc3c(c2)OC(F)(F)O3)CC1", "target": "RPS6KA5 C-terminal kinase domain", "read-out": "cell-free assay", "tested at": "1 µM", "remaining binding [%]": 100}
{"Compound": "O=C(c1ccc(Nc2ncc(Cl)c(-c3ccc(Cl)s3)n2)cc1)N1CCC(N2CCCC2)CC1", "target": "RPS6KA5 N-terminal kinase domain", "read-out": "binding", "tested at": "1 µM", "remaining binding [%]": 100}
{"Compound": "F[C@@H]1CCN(c2nccc(-c3cnn4ncccc34)n2)C1", "target": "RPS6KA5 N-terminal kinase domain", "read-out": "binding", "tested at": "1 µM", "remaining binding [%]": 100}
{"Compound": "O=C(NCCCN1CCOCC1)c1ccc(Nc2ncc(Cl)c(-c3ccc(Cl)s3)n2)cc1", "target": "RPS6KA5 C-terminal kinase domain", "read-out": "binding", "tested at": "1 µM", "remaining binding [%]": 54}
{"Compound": "O=C(NCC1CCOCC1)c1n[nH]cc1NC(=O)c1c(F)cccc1F", "target": "RPS6KA5 C-terminal kinase domain", "read-out": "binding", "tested at": "1 µM", "remaining binding [%]": 94}
{"Compound": "O=C(c1ccc(Nc2ncc(Cl)c(-c3cc4ccccc4s3)n2)cc1)N1CCC(N2CCCC2)CC1", "target": "RPS6KA5 N-terminal kinase domain", "read-out": "binding", "tested at": "1 µM", "remaining binding [%]": 100}
{"Compound": "CN(CCCC(F)(F)F)c1nccc(-c2cnn3ncccc23)n1", "target": "RPS6KA5 N-terminal kinase domain", "read-out": "binding", "tested at": "1 µM", "remaining binding [%]": 100}
{"Compound": "O=C(c1ccc(Nc2nccc(-c3cc4ccccc4s3)n2)cc1)N1CCC(N2CCCC2)CC1", "target": "RPS6KA5 N-terminal kinase domain", "read-out": "binding", "tested at": "1 µM", "remaining binding [%]": 100}
{"Compound": "CN([C@@H]1CCc2c(CC(=O)O)c3cc(S(C)(=O)=O)ccc3n2C1)S(=O)(=O)c1ccc(F)cc1", "target": "RPS6KA5 N-terminal kinase domain", "read-out": "cell-free assay", "tested at": "1 µM", "remaining binding [%]": 85}
